Reference: ChEMBL document CHEMBL1155230, “Synthesis, biological evaluation, and structure-activity relationships for 5-[(E)-2-arylethenyl]-3-isoxazolecarboxylic acid alkyl ester derivatives as valuable antitubercular chemotypes” (J Med Chem, 2009)
Values after ≈ are worked out from the molar mass of the structure shown.

Assays:
[1] = tested on: Mycobacterium tuberculosis; assay: Antimycobacterial activity against Mycobacterium tuberculosis H37Rv replicating form by alamar blue assay; format: functional
Procedure, shortened: (§1)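 M. tuberculosis H37Rv (ATCC 27294) was tested, in replicating form by MABA and in nonreplicating form by LORA, following published procedures. The value is the MIC, reported as the average of three individual determinations.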

[2] = tested on: Mycobacterium tuberculosis; assay: Antimycobacterial activity against non replicating persistent form of Mycobacterium tuberculosis H37Rv after 10 days by low oxygen recovery assay; format: functional; conditions: 240 h; procedure, shortened: as §1
Vero = assay: Cytotoxicity against african green monkey Vero cells after 72 hrs; format: cell-based; conditions: Chlorocebus sabaeus
Staphylococcus aureus = assay: Antimicrobial activity against Staphylococcus aureus; format: functional
Candida albicans = assay: Antimicrobial activity against Candida albicans; format: functional
[3] = tested on: Mycolicibacterium smegmatis; assay: Antimicrobial activity against Mycobacterium smegmatis; format: functional
Escherichia coli = assay: Antimicrobial activity against Escherichia coli; format: functional

| Compound | MIC90 [1] | MIC90 [2] | IC50 (Vero) | MIC (Staphylococcus aureus) | MIC (Candida albicans) | MIC [3] | MIC (Escherichia coli) |
| --- | --- | --- | --- | --- | --- | --- | --- |
| CCOC(=O)c1cc(COc2cc(C(F)(F)F)nc3c(C(F)(F)F)cccc23)on1 | 0.9 µM (≈ 0.391 µg/mL) | 12.2 µM (≈ 5.3 µg/mL) | – | – | – | – | – |
| CCOC(=O)c1cc(/C=C/c2ccc(C(F)(F)F)cc2)on1 | 3.9 µM (≈ 1.21 µg/mL) | 6.8 µM (≈ 2.12 µg/mL) | – | – | – | – | – |
| CCOC(=O)c1cc(/C=C/c2ccccc2C(F)(F)F)on1 | 3.9 µM (≈ 1.21 µg/mL) | 12.1 µM (≈ 3.77 µg/mL) | – | – | – | – | – |
| CCOC(=O)c1cc(/C=C/c2ccco2)on1 | 7.9 µM (≈ 1.84 µg/mL) | 50.2 µM (≈ 11.7 µg/mL) | > 128 µM | – | – | – | – |
| CCOC(=O)c1cc(CCc2cc(O)cc(O)c2)on1 | > 128 µM | > 128 µM | – | – | – | – | – |
| CCOC(=O)c1cc(/C=C\c2cccc(OC)n2)on1 | 27.5 µM (≈ 7.54 µg/mL) | 45.9 µM (≈ 12.6 µg/mL) | – | – | – | – | – |
| CCOC(=O)c1cc(/C=C/c2c(Cl)ccc(C)c2F)on1 | 3.5 µM (≈ 1.08 µg/mL) | 7 µM (≈ 2.17 µg/mL) | > 128 µM | – | – | – | – |
| CCOC(=O)c1cc(/C=C/c2ccccc2CC)on1 | 0.98 µM (≈ 0.266 µg/mL) | 2 µM (≈ 0.543 µg/mL) | > 128 µM | – | – | – | – |
| CCCCOC(=O)c1cc(/C=C/c2ccc(OC)nc2)on1 | 2 µM (≈ 0.605 µg/mL) | 6.7 µM (≈ 2.03 µg/mL) | – | – | – | – | – |
| CCOC(=O)c1cc(/C=C/c2ccnc3ccccc23)on1 | 0.2 µM (≈ 0.0589 µg/mL) | 2.6 µM (≈ 0.765 µg/mL) | – | – | – | – | – |
| CCOC(=O)c1cc(/C=C/c2ccc(C)c3ccccc23)on1 | 17.3 µM (≈ 5.32 µg/mL) | 3.6 µM (≈ 1.11 µg/mL) | > 128 µM | – | – | – | – |
| CCOC(=O)c1cc(/C=C/c2ccc(N3CCN(C)CC3)cc2)on1 | 15.2 µM (≈ 5.19 µg/mL) | 37.4 µM (≈ 12.8 µg/mL) | – | – | – | – | – |
| CCOC(=O)c1cc(/C=C/c2ccc(F)cc2F)on1 | 5.3 µM (≈ 1.48 µg/mL) | 13.8 µM (≈ 3.85 µg/mL) | > 128 µM | – | – | – | – |
| CCOC(=O)c1cc(/C=C/c2cc(Cl)cc(Cl)c2)on1 | 5.4 µM (≈ 1.69 µg/mL) | 5.9 µM (≈ 1.84 µg/mL) | > 128 µM | – | – | – | – |
| O=C(O)c1cc(/C=C/c2cccc(C(F)(F)F)c2)on1 | > 128 µM | > 128 µM | – | – | – | – | – |
| CCOC(=O)c1cc(/C=C/c2ccccc2)on1 | 11.7 µM (≈ 2.85 µg/mL) | 18 µM (≈ 4.38 µg/mL) | – | – | – | – | – |
| CCCCOC(=O)c1cc(/C=C/c2ccnc3ccc(OC)cc23)on1 | 1.1 µM (≈ 0.388 µg/mL) | 1.8 µM (≈ 0.634 µg/mL) | > 128 µM | – | – | – | – |
| CCOC(=O)c1cc(/C=C/c2cc(OCc3ccccc3)cc(OCc3ccccc3)c2)on1 | 6.3 µM (≈ 2.87 µg/mL) | 4.7 µM (≈ 2.14 µg/mL) | > 128 µM | – | – | – | – |
| CCOC(=O)c1cc(/C=C/c2ccsc2)on1 | 1.6 µM (≈ 0.399 µg/mL) | 26.9 µM (≈ 6.71 µg/mL) | > 128 µM | – | – | – | – |
| O=C(O)c1cc(/C=C/c2cccc3ccccc23)on1 | > 128 µM | > 128 µM | – | – | – | – | – |
| CCCCCCCCOC(=O)c1cc(/C=C/c2c(Cl)cncc2Cl)on1 | 10.9 µM (≈ 4.33 µg/mL) | 9.2 µM (≈ 3.66 µg/mL) | > 128 µM | – | – | – | – |
| CCCCCCC(C)OC(=O)c1cc(/C=C/c2c(Cl)cncc2Cl)on1 (stereo not given) | 8.3 µM (≈ 3.3 µg/mL) | 24.2 µM (≈ 9.61 µg/mL) | > 128 µM | – | – | – | – |
| CCOC(=O)c1cc(/C=C/c2cccc(OC)c2)on1 | 3.7 µM (≈ 1.01 µg/mL) | 8.8 µM (≈ 2.4 µg/mL) | > 128 µM | – | – | – | – |
| CCOC(=O)c1cc(/C=C/c2cc(F)cc(F)c2)on1 | 3.7 µM (≈ 1.03 µg/mL) | 8.9 µM (≈ 2.49 µg/mL) | > 128 µM | – | – | – | – |
| CCOC(=O)c1cc(/C=C/c2ccccc2SC)on1 | 0.96 µM (≈ 0.278 µg/mL) | 7.8 µM (≈ 2.26 µg/mL) | > 128 µM | – | – | – | – |
| CCOC(=O)c1cc(/C=C/c2cccc(N)c2)on1 | 7.5 µM (≈ 1.94 µg/mL) | 20.7 µM (≈ 5.35 µg/mL) | > 128 µM | – | – | – | – |

| Compound | MIC90 [1] | MIC90 [2] | IC50 (Vero) | MIC (Staphylococcus aureus) | MIC (Candida albicans) | MIC [3] | MIC (Escherichia coli) |
| --- | --- | --- | --- | --- | --- | --- | --- |
| CCOC(=O)c1cc(/C=C/c2cccc(C(C)C)c2)on1 | 3.1 µM (≈ 0.885 µg/mL) | 8.3 µM (≈ 2.37 µg/mL) | > 128 µM | – | – | – | – |
| CCOC(=O)c1cc(/C=C/c2cc(OC)cc(OC)c2)on1 | 2 µM (≈ 0.607 µg/mL) | 3.6 µM (≈ 1.09 µg/mL) | > 128 µM | – | – | – | – |
| CCOC(=O)c1cc(/C=C/c2ccc(OC)nc2)on1 | 1.4 µM (≈ 0.384 µg/mL) | 86.6 µM (≈ 23.8 µg/mL) | > 128 µM | – | – | – | – |
| CCOC(=O)c1cc(/C=C/c2cccc(Cl)c2)on1 | 2.3 µM (≈ 0.639 µg/mL) | 6.7 µM (≈ 1.86 µg/mL) | > 128 µM | – | – | – | – |
| CCOC(=O)c1cc(/C=C\c2cc(F)cc(F)c2)on1 | 29.2 µM (≈ 8.15 µg/mL) | 12.3 µM (≈ 3.43 µg/mL) | > 128 µM | – | – | – | – |
| CCC(CC)OC(=O)c1cc(/C=C/c2c(Cl)cncc2Cl)on1 | 7.9 µM (≈ 2.81 µg/mL) | 8.9 µM (≈ 3.16 µg/mL) | > 128 µM | – | – | – | – |
| CCOC(=O)c1cc(/C=C/c2cccc(C(F)(F)F)c2)on1 | 0.73 µM (≈ 0.227 µg/mL) | 21.1 µM (≈ 6.57 µg/mL) | > 128 µM | > 100 µM | > 100 µM | > 100 µM | > 100 µM |
| CCOC(=O)c1cc(/C=C/c2cccc(C)c2)on1 | 6.5 µM (≈ 1.67 µg/mL) | 7.4 µM (≈ 1.9 µg/mL) | > 128 µM | – | – | – | – |
| CCOC(=O)c1cc(/C=C/c2cccc3ccccc23)on1 | 1.6 µM (≈ 0.469 µg/mL) | 4 µM (≈ 1.17 µg/mL) | > 128 µM | – | – | – | – |
| Clc1cncc(Cl)c1/C=C/c1ccno1 | > 128 µM | > 128 µM | – | – | – | – | – |
| CCOC(=O)c1cc(/C=C/c2c(Cl)cccc2Cl)on1 | 2.5 µM (≈ 0.78 µg/mL) | 3.5 µM (≈ 1.09 µg/mL) | – | – | – | – | – |
| CCOC(=O)c1cc(CCc2cccc(C(F)(F)F)c2)on1 | 14.2 µM (≈ 4.45 µg/mL) | 15.6 µM (≈ 4.89 µg/mL) | – | – | – | – | – |
| CCOC(=O)c1cc(/C=C/c2ccc(OC)cc2F)on1 | 3.8 µM (≈ 1.11 µg/mL) | 10.7 µM (≈ 3.12 µg/mL) | – | – | – | – | – |
| CCOC(=O)c1cc(/C=C/c2cccc(O)c2)on1 | 7.8 µM (≈ 2.02 µg/mL) | 28.7 µM (≈ 7.44 µg/mL) | > 128 µM | – | – | – | – |
| O=C(OCCCC1CCCC1)c1cc(/C=C/c2c(Cl)cncc2Cl)on1 | 7.3 µM (≈ 2.89 µg/mL) | 9.3 µM (≈ 3.68 µg/mL) | – | – | – | – | – |
| CCOC(=O)c1cc(/C=C/c2cccc(OC)n2)on1 | 3.8 µM (≈ 1.04 µg/mL) | 16 µM (≈ 4.39 µg/mL) | – | – | – | – | – |
| CCOC(=O)c1cc(/C=C\c2cccc([N+](=O)[O-])c2)on1 | 5.4 µM (≈ 1.56 µg/mL) | 10.9 µM (≈ 3.14 µg/mL) | > 128 µM | – | – | – | – |
| CCOC(=O)c1cc(/C=C/c2c(Cl)cncc2Cl)on1 | 0.59 µM (≈ 0.185 µg/mL) | 5.1 µM (≈ 1.6 µg/mL) | > 128 µM | > 100 µM | > 100 µM | 94.4 µM (≈ 29.6 µg/mL) | > 100 µM |
| CCCCOC(=O)c1cc(/C=C/c2cccc(OC)c2)on1 | 1.8 µM (≈ 0.542 µg/mL) | 7.6 µM (≈ 2.29 µg/mL) | – | – | – | – | – |
| CCOC(=O)c1cc(/C=C/c2ccnc3ccc(OC)cc23)on1 | 0.4 µM (≈ 0.13 µg/mL) | 1.1 µM (≈ 0.357 µg/mL) | – | – | – | – | – |
| CCOC(=O)c1cc(/C=C/c2cccc([N+](=O)[O-])c2)on1 | 1.2 µM (≈ 0.346 µg/mL) | 5.1 µM (≈ 1.47 µg/mL) | > 128 µM | – | – | – | – |
| CCOC(=O)c1cc(/C=C/c2ccncc2)on1 | 15.5 µM (≈ 3.79 µg/mL) | 52.4 µM (≈ 12.8 µg/mL) | > 128 µM | – | – | – | – |
| NNC(=O)c1ccncc1 [ISONIAZID] | 0.84 µM (≈ 0.115 µg/mL) | > 128 µM | 128 µM | – | – | – | – |
| COc1c(N2C[C@@H]3CCCN[C@@H]3C2)c(F)cc2c(=O)c(C(=O)O)cn(C3CC3)c12 [MOXIFLOXACIN] | 0.46 µM (≈ 0.185 µg/mL) | > 128 µM | – | – | – | – | – |
| CO[C@H]1/C=C/O[C@@]2(C)Oc3c(C)c(O)c4c(O)c(c(/C=N/N5CCN(C)CC5)c(O)c4c3C2=O)NC(=O)/C(C)=C\C=C\[C@H](C)[C@H](O)[C@@H](C)[C@@H](O)[C@@H](C)[C@H](OC(C)=O)[C@@H]1C [RIFAMPIN] | 0.1 µM (≈ 0.0823 µg/mL) | 1.9 µM (≈ 1.56 µg/mL) | – | – | – | – | – |
